Compound activity: PubChem BioAssay, Broad Institute
FGF22 binding: FGF22 (human) thermal shift binding. 340,000 compounds, 1.5% hits. activity (Tm shift, normalised), % at 9.99 µM. Q9HCT0. recombinant FGF22 thermal shift, SYPRO orange fluorescence; percent of sucrose octasulfate shift, DMSO zero. AID 651658;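 active = mean Tm shift, scaled 0 neutral to 100 positive control, at about 1.3% or above, every replicate too, limit read from the data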
S100A4 MyoIIA: inhibitors of human S100A4 binding to myosin IIA peptide. P26447. S100A4/TAMRA-MyoIIA peptide fluorescence polarization. inhibition, % at 10.7 µM. 360,000 compounds, 0.14% hits;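 active = mean inhibition of at least 70% across replicates, with every replicate also reaching that level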
Target sequence (P26447 whole entry, looked up): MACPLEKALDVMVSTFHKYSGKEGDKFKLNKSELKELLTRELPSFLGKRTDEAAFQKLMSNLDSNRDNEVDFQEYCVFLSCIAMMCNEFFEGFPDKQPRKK
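assay system = human S100A4 monomer with TAMRA-labelled myosin IIA peptide | also added = labelled myosin peptide probe, 5 nM | incubation = 5 min between mix addition and reading | control set = DMSO and TFP controls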
SIRT5 inh: blocks human SIRT5 desuccinylation of peptide; Q9NXA8; Purified SirT5, succinyl-peptide AMC, trypsin-coupled fluorescence; inhibition, % at 15 µM; 330,000 compounds, 1.1% hits; AID 652115; in the data active = inhibition above about 15%
miR-122 sensor: inhibitors of miR-122 in Huh7 cells. Huh7 miR-122 Renilla luciferase sensor, 48 h; neutral wells = 0, positive control = 100. activation (reporter increase), % at 12.5 µM. 340,000 compounds, 0.3% hits. AID 602342;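 active = mean replicate activation score at least 90 and every replicate individually at or above 90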;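 also: higher luciferase means less miR-122 activity so hits act as miR-122 inhibitors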
E-sel inducer: E-selectin induction on HUVECs. P16581. HUVEC E-selectin immunofluorescence imaging; normalized: neutral wells 0, TNF-alpha wells 100. activation, % at 7.58 µM. 260,000 compounds, 0.37% hits;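 active = mean E-selectin-positive cell signal at least 10% of the positive control, reached in at least 60% of replicates, without over 20% cell loss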
Target sequence (P16581 whole entry, looked up): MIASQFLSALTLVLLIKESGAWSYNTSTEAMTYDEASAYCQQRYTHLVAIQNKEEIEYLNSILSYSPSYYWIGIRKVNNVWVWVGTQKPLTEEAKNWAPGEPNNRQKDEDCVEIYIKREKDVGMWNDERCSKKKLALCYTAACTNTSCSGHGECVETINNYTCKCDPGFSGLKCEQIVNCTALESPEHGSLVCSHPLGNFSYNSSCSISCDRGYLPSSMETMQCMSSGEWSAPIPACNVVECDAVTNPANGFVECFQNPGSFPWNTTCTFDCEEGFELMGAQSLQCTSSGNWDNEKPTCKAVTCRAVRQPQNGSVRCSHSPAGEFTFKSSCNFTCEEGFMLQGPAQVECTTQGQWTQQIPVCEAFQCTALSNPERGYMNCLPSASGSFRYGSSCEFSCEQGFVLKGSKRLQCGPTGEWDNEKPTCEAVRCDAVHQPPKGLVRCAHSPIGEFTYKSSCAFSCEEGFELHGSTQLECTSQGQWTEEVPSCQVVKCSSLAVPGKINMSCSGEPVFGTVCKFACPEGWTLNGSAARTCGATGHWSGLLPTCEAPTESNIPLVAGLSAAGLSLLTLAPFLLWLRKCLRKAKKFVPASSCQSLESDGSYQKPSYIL
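Assay system: HUVEC primary endothelial cells. Input: 3,000 HUVEC seeded per well. Doses: one compound dose added by pin transfer. Read-out basis: % PE-positive cells. Benchmarks: TNF-alpha high, DMSO low. Detection: immunofluorescence imaging. Buffer or medium: EGM-2, gelatin.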
Each line names hits and unclear results; the compound was inactive in the other large screens; [ ] = remark or other dose. In the library only some 2.5% were active in any assay of this set; here they are far more common.

CCOC(=O)CSc1ncnc2c(C(=O)OCC)c3n(c12)CCC3	FGF22 binding 43 (no result: miR-122 sensor)
CN1C(=O)c2cc(NC(=O)Cc3ccccc3)ccc2OC[C@@H]2O[C@H](CC(=O)NCc3ccc(Cl)cc3)CC[C@@H]21	miR-122 sensor 293.3[16.7 µM] (no result: S100A4 MyoIIA, SIRT5 inh)
CCN(CC(=O)Nc1c(F)cccc1F)C(=O)c1ccc2c(c1)NC(=O)C(C)S2 (stereo not given)	SIRT5 inh 27 (no result: miR-122 sensor, E-sel inducer)
COc1ccc(S(=O)(=O)Nc2ccc3c(c2)CC(=O)N([C@@H](C)CO)C[C@@H](C)[C@@H](CN(C)Cc2ccc(-c4ccccc4)cc2)O3)cc1	none
COc1cccc(-c2cn(CC[C@H]3CC[C@H](NC(C)=O)[C@@H](CO)O3)nn2)c1	none (no result: miR-122 sensor)
O=C(NCC1CCCO1)C(c1ccc(F)cc1)N(Cc1ccc2c(c1)OCO2)C(=O)c1ccc(CN2CCOCC2)o1 (stereo not given)	FGF22 binding 43.0 (no result: E-sel inducer)
C[C@@H]1CN([C@H](C)CO)C(=O)c2cc(NS(=O)(=O)c3ccc(Cl)cc3)ccc2O[C@@H](C)CCCCO[C@H]1CN(C)C(=O)Nc1ccccc1	none (no result: E-sel inducer)
COc1ccccc1N1CCN(C(=O)c2ccco2)CC1	E-sel inducer 35
COc1ccc(-c2cnc3c(c2)C(=O)N([C@H](C)CO)C[C@@H](C)[C@H](CN(C)S(C)(=O)=O)O3)cc1	none
C[C@H](CO)N1C[C@H](C)[C@@H](CN(C)S(=O)(=O)c2cn(C)cn2)Oc2ccc(NC(=O)Nc3ccc(F)cc3)cc2CC1=O	E-sel inducer 61 (no result: FGF22 binding, S100A4 MyoIIA, SIRT5 inh)
C[C@H]1[C@@H]2C[C@@]3(O[C@H](c4ccccn4)N=C3C[C@@H]1c1ccccc1)N(Cc1ccncc1)C2=O	FGF22 binding 48.5 (no result: SIRT5 inh, miR-122 sensor)
C[C@H](CO)N1C[C@H](C)[C@H](CN(C)Cc2ccc(-c3ccccc3)cc2)OCc2ccccc2-c2ccccc2C1=O	SIRT5 inh 19.3 (no result: miR-122 sensor)
C[C@H]1CN([C@@H](C)CO)S(=O)(=O)c2ccc(C#Cc3ccc(F)cc3)cc2O[C@@H]1CN(C)S(=O)(=O)c1ccc(F)cc1	SIRT5 inh 24 (no result: FGF22 binding)
COc1cccc(NC(=O)CN(C)CC(=O)NCc2ccco2)c1	SIRT5 inh 17 (no result: miR-122 sensor)
Cn1c(NC(=O)c2ccc(Cl)cc2)cc(=O)n(C)c1=O	FGF22 binding 44 (no result: miR-122 sensor)
C[C@@H]1CN([C@@H](C)CO)C(=O)c2cc(NC(=O)NC3CCCCC3)ccc2O[C@@H](C)CCCCO[C@H]1CN(C)C(=O)C1CCCCC1	none (no result: E-sel inducer)
COc1ccc(CNC(=O)C/C(C)=N/NC(=O)COc2ccc(C)cc2Br)cc1	FGF22 binding 43 (no result: miR-122 sensor)
CCOCc1nnc(NC(=O)c2cc(C(=O)OC)cc([N+](=O)[O-])c2)s1	FGF22 binding 43 (no result: E-sel inducer)
CN(C)C(=O)c1cccc(-c2ccc([C@@H]3[C@H]4CN(C(=O)C5CC5)CC(=O)N4[C@H]3CO)cc2)c1	none (no result: FGF22 binding, miR-122 sensor)
C[C@@H]1CN([C@H](C)CO)C(=O)c2cc(NC(=O)CCC(F)(F)F)ccc2O[C@@H]1CN(C)Cc1ccc(C(F)(F)F)cc1	E-sel inducer 52
CCCc1ccc(C(C)NC(=S)NCc2ccc(F)cc2)cc1 (stereo not given)	none
O=[N+]([O-])c1cc(CN2CCN(c3ccccc3)CC2)c(O)c2ncccc12	FGF22 binding 43.1 (no result: E-sel inducer)
COCC(=O)Nc1ccc2c(c1)C(=O)N(C)C[C@H](OC)[C@H](C)CN(C(=O)CC1CC1)[C@@H](C)CO2	none
COc1cc2c(cc1OC)C(C)N(C(=O)c1ccc(C)o1)CC2 (stereo not given)	SIRT5 inh 22 (no result: miR-122 sensor)
C=CCN(C(=O)c1csnn1)C(C(=O)NCc1ccc(F)cc1)c1ccccc1F (stereo not given)	FGF22 binding 42.9 (no result: SIRT5 inh, miR-122 sensor)
C[C@H](CO)N1C[C@H](C)[C@H](CN(C)Cc2ccc(Cl)c(Cl)c2)Oc2ccc(NS(=O)(=O)c3cccs3)cc2C1=O	E-sel inducer inconclusive
Cc1ccc(S(=O)(=O)Nc2ccc3c(c2)C(=O)N([C@@H](C)CO)C[C@H](C)[C@H](CN(C)C(=O)Nc2c(C)noc2C)OCCCC[C@@H](C)O3)cc1	none (no result: miR-122 sensor, E-sel inducer)
O=C(O)C(Cc1ccccc1)n1cccc1 (stereo not given)	none (no result: FGF22 binding, S100A4 MyoIIA, SIRT5 inh, E-sel inducer)
CCCC(=O)N1CC2(C1)CN(S(C)(=O)=O)[C@H](CO)c1c2c2ccc(OC)cc2n1C	none (no result: miR-122 sensor)
O=C(C1CC1)N1CCCCN2[C@H](CO)[C@@H](c3ccc(C#CC4(O)CCCC4)cc3)[C@H]2C1	none (no result: E-sel inducer)
Oc1ccc(-c2nccc(-c3ccc(Cl)cc3Cl)n2)cc1	SIRT5 inh 18 (no result: E-sel inducer)
COc1cccc(CN2CCC(C(=O)N3CCN(c4ccccc4F)CC3)CC2)c1	none (no result: E-sel inducer)
O=C(C[C@@H]1CC[C@@H]2[C@H](COC[C@H](O)CN2C(=O)Nc2ccc(F)cc2)O1)NCC1CC1	none
O=C(Nc1ccccc1)c1cc([N+](=O)[O-])ccc1N1CCCCC1	none
Cc1nc(S/C(=C/c2ccc(-c3ccc(C(=O)O)cc3)o2)C(=O)O)n[nH]1	SIRT5 inh 37
C[C@H](CO)N1C[C@H](C)[C@@H](CN(C)CC2CCCCC2)Oc2c(NC(=O)CCCCCC(=O)Nc3ccccc3N)cccc2C1=O	SIRT5 inh 19 (no result: FGF22 binding, miR-122 sensor)
O=C(C[C@@H]1C[C@@H]2c3cc(NC(=O)C4CCC4)ccc3O[C@@H]2[C@@H](CO)O1)NCc1ccc2c(c1)OCO2	none
O=C(NC1CCCCC1)N1CC(=O)N2[C@@H](CO)[C@H](c3ccc(-c4cccc(F)c4)cc3)[C@@H]2C1	none (no result: miR-122 sensor)
O=C(Nc1cc(F)ccc1F)N[C@@H]1CC[C@@H](CCNC(=O)c2cnccn2)O[C@@H]1CO	none (no result: FGF22 binding, S100A4 MyoIIA)
C[C@@H]1CCCCO[C@@H](CN(C)C)[C@@H](C)CN([C@@H](C)CO)C(=O)c2cc(NS(=O)(=O)c3ccc(Cl)cc3)ccc2O1	none
CCCNC(=O)[C@@H]1[C@@H](CO)[C@@H]2Cn3c(cccc3=O)[C@H]1N2C(=O)NCCC	none
OCC1CCCN(Cc2cn(Cc3ccccc3)nc2-c2cc3ccccc3o2)C1 (stereo not given)	FGF22 binding 43.0 (no result: miR-122 sensor)
Cc1ccccc1-c1ccc(C2[C@H]3CNC[C@@H]2N3Cc2cccnc2)cc1 (stereo not given in full)	none (no result: S100A4 MyoIIA, SIRT5 inh, miR-122 sensor)
COc1ccc(C(=O)NCC(=O)N2CCCC(C)C2)cc1OC (stereo not given)	FGF22 binding 43 (no result: miR-122 sensor, E-sel inducer)
C[C@@H]1CCCCO[C@@H](CN(C)C(=O)CCC(F)(F)F)[C@@H](C)CN([C@H](C)CO)C(=O)c2cc(NS(=O)(=O)c3ccc(Cl)cc3)ccc2O1	none
CC1=Cc2ccccc2C(C#N)N1C(=O)c1ccccc1 (stereo not given)	FGF22 binding 44 (no result: E-sel inducer)
O=C(Nc1ccc(F)cc1)N[C@H]1CC[C@@H](CCNS(=O)(=O)c2ccccc2F)O[C@@H]1CO	none (no result: miR-122 sensor)
CC(C)COC(=O)CCn1[nH]c(=O)c2ccccc2c1=O	none (no result: FGF22 binding, S100A4 MyoIIA, SIRT5 inh, E-sel inducer)
CCCC(=O)Nc1ccc2c(c1)C(=O)N(C)[C@@H]1CC[C@H](CC(=O)NCC(F)(F)F)O[C@@H]1CO2	none (no result: S100A4 MyoIIA, SIRT5 inh)
CC(C)(CO)NCc1ccc(Br)cc1	FGF22 binding 43 (no result: miR-122 sensor, E-sel inducer)
COc1ccc(-c2n(CC(=O)OC3CC(C)CCC3C(C)C)c3ccccc3[n+]2C)cc1 (stereo not given)	FGF22 binding 44 (no result: miR-122 sensor, E-sel inducer)
CC(=O)[C@]12O[C@@]3(COC[C@H](c4ccccc4)N3C1=O)[C@H]1C(=O)N(c3ccccc3)C(=O)[C@H]12	none (no result: miR-122 sensor, E-sel inducer)
COc1ccc(NC(=O)Nc2ccc3c(c2)C(=O)N([C@@H](C)CO)C[C@@H](C)[C@H](CN(C)S(=O)(=O)c2ccc(F)cc2)OCCCC[C@@H](C)O3)cc1	SIRT5 inh 15 (no result: E-sel inducer)
CC(C)(C)CC(=O)Nc1ccc(-c2cn3cccnc3n2)cc1	E-sel inducer 34.4
